# Screening data deposited in PubChem BioAssay by several laboratories.
# An excerpt weighted towards active compounds, which were near 2.1% of everything screened.
# RanGTP-Imp inh – inhibitors of RanGTP-importin-beta interaction, primary screen, biochemical, FRET, CFP-Ran, YFP-importin-beta, homogeneous; cell-free CFP-Ran/YFP-importin-beta FRET ratio; inhibition, % (no concentration beside the values); actives 1.1% (n = 300,000); AID 2216;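 active = more than half of the replicate wells show a fall in the fluorescence ratio signal beyond about 16%, limit read from the data, passing the limit was not always enough; inconclusive = exactly half of the replicate wells pass the set limit; inactive = fewer than half of replicates pass the limit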
# Runt-CBFb FRET – Runt domain-CBFb interaction inhibition; inhibition, % at 20 µM; actives 0.46% (n = 220,000); Cerulean-Runt/Venus-CBFb FRET ratio 530/480, 1 h;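 active = inhibition over about 50% at 20 µM in the single-dose screen, limit read from the data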
#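 Schedule: protein complex preformed 1 h, compound exposure 1 h, room temperature, dark; test system: Cerulean-labeled Runt domain protein; amount: 100 nM per protein; buffer or medium: Tris 50 mM pH 7.5, KCl, K2SO4, 0.01% BSA; read-out: loss of energy transfer signal; detection: FRET fluorescence; controls: 5 µM unlabeled CBFb as full-inhibition high control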
# Runt-SMMHC FRET – blocks binding of human RUNX1 Runt domain to CBFb-SMMHC. Q01196+Q13951. Cerulean-Runt/Venus-CBFb-SMMHC FRET ratio 530/480, 1 h. inhibition, % at 20 µM. actives 0.74% (n = 220,000);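 active = mean inhibition across duplicate retests at 20 µM reaching about 50%, limit read from the data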;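 also: inhibitors lower the FRET ratio by blocking Runt binding to CBFb-SMMHC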
# MEX-5 binding – C. elegans MEX-5 TCR-2 RNA binding activity; MEX-5/FITC-TCR2 RNA binding, fluorescence polarization; stronger effect = lower value; actives 0.38% (n = 300,000); activity score (negative = inhibition of binding), % at 10 µM; Q9XUB2;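 active = inhibition past about -25% in most replicates, and total fluorescence under double the plate's negative control median, limit read from the data; inconclusive = replicates evenly split on the limit, or fluorescence at least double controls; inactive = too little inhibition in most replicates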
# Target sequence (Q9XUB2 whole entry, looked up): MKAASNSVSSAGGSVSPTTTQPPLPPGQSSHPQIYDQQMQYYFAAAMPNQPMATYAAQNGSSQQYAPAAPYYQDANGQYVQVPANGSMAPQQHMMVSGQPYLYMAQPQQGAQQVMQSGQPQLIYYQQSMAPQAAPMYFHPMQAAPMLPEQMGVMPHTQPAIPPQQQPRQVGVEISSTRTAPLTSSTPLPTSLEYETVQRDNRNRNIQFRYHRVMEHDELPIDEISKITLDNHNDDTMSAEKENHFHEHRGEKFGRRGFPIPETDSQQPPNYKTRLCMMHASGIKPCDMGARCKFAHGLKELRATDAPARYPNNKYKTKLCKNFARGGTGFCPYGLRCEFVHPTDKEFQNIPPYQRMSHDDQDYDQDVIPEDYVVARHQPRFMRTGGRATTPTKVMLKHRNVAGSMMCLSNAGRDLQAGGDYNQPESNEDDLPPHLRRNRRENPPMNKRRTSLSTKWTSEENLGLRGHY
# proKLK7 act – activates the human kallikrein-7 zymogen | actives 0.9% (n = 370,000) | AID 652039 | activation, % at 7 µM | purified proKLK7, EDANS-DABCYL substrate fluorescence; 100% is mature enzyme control, 0% vehicle | P49862;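 active = activation above the mean of all tested compounds plus 3 SD, computed per campaign excluding outliers beyond control limits, cut at about 13% in these data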
# Target sequence (P49862 whole entry, looked up): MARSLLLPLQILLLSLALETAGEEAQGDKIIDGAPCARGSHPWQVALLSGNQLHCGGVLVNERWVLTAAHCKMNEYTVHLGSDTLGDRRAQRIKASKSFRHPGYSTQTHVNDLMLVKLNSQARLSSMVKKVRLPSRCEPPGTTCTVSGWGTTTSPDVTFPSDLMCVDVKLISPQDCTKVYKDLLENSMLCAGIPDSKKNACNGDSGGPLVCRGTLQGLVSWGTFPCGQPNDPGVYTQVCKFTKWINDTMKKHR
# YIC counter – counter-screen: alters YIC FRET probe signal; shares compounds with RanGTP-Imp inh; Purified YIC probe, intramolecular FRET ratio YFP/CFP; IC50, µM; actives 40% (n = 1,000);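 active = fitted half-maximal inhibitory concentration no more than tenfold above the top dose tested; inconclusive = flat fit with 30 to 70% activity, or poor fit; inactive = half-maximal concentration beyond tenfold above the top dose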
# proKLK7 act conf – confirmation of human kallikrein-7 zymogen activators | shares compounds with proKLK7 act | actives 68% (n = 3,200) | purified proKLK7, EDANS-DABCYL substrate fluorescence; scaled: vehicle 0, mature enzyme 100 | activation, % at 7 µM;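 active = activation, as change over the incubation, above the mean of all tested compounds plus 3 SD, cut at about 13% in these data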
# EDANS-DABCYL int – counter-screen for kallikrein-7 activators: EDANS-DABCYL optical interference; AID 686952; EDANS-DABCYL substrate fluorescence interference, no enzyme, 4 h; solvent 0%, active enzyme control 100%; actives 80% (n = 3,200); shares compounds with proKLK7 act; activation, % at 7 µM;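 active = activation above the all-compound mean plus 3 SD, ignoring values outside control-based bounds, cut at about 4.8% in these data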;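 also: value is the 4 h activation minus the activation read at time zero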
# EDANS interf – EDANS fluorescence interference in dose response, no enzyme; shares compounds with proKLK7 act; EDANS-DABCYL peptide fluorescence interference; EC50, µM; actives 20% (n = 250); AID 720493;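 active = compounds that raise the fluorescence signal in this interference counterscreen, with EC50 at or below 10 µM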;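 also: intact quenched peptide substrate alone read at 355 nm excitation and 520 nm emission; signal is fluorescence gain from T0 to T4 after four hours at room temperature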
# Numbers stand for hits; 0 = inactive; ? = inconclusive; - = not tested or not shown.
SMILES,RanGTP-Imp inh,Runt-CBFb FRET,Runt-SMMHC FRET,MEX-5 binding,proKLK7 act,YIC counter,others
Cc1cc(C)c(S(=O)(=O)N2CCOC23CCN(S(C)(=O)=O)CC3)c(C)c1,-,-,-,-,0,-,
CNC(=O)CN1C(=O)c2cccc3cccc1c23,?,0,0,0,0,-,
NC(=O)N/N=C/c1ccccc1OC(=O)c1cc2ccccc2oc1=O,18,-,-,0,79,0,proKLK7 act conf=259;EDANS-DABCYL int=259
COc1cc(C(O)c2nc(-c3ccccc3OC)cs2)ccc1F (centres undefined),-,-,-,-,0,-,
CCCNC(=O)COC(=O)c1cccnc1Nc1ccccc1F,0,0,0,0,0,-,
CCCN1CCS(=O)(=O)N(Cc2cn(Cc3ccc(Cl)cc3)nn2)C(C(=O)OC)C1 (centres undefined),-,-,-,-,0,-,
O=c1[nH]c(Nc2ccccn2)cc2ccccc12,38,-,-,0,22,0,proKLK7 act conf=21;EDANS-DABCYL int=21
CC1CN(Cc2cc(=O)oc3cc(O)ccc23)CC(C)O1 (centres undefined),19,-,-,0,46,16,proKLK7 act conf=67;EDANS-DABCYL int=67
O=Cc1ccc(N2Cc3ccccc3C2)cc1,18.0,-,-,0,0,0,
Cc1cc(N2C(=O)C(O)=C(C(=O)c3cc4ccccc4o3)C2c2cccc(Cl)c2)no1 (centres undefined),25,-,-,0,0,7.4,
Cn1cnc(S(=O)(=O)Nc2ccccc2N2CCOCC2)c1,0,0,0,0,0,-,
O=c1nc(-c2ccccc2Cl)c2cc(F)ccc2[nH]1,25,-,-,0,19,0,proKLK7 act conf=31;EDANS-DABCYL int=26;EDANS interf=0
Clc1ccc(-c2nnc3n2N=C(c2ccc(-c4ccccc4)cc2)CS3)cc1,-,-,-,-,0,-,
Cc1ccc(NC(=O)C(OC(=O)c2ccccc2Cl)c2ccccc2)cc1Cl (centres undefined),0,0,0,0,0,-,
COc1cc(NC(=O)c2cc(-c3cccs3)on2)cc(OC)c1OC,28.1,0,0,0,0,0,
O=C(Nc1ccc(F)c(F)c1)C1CCN(S(=O)(=O)c2cccs2)CC1,-,-,-,-,0,-,
COc1ccc(Nc2nnc(SCC(=O)N(CC(C)C)C3CCS(=O)(=O)C3)s2)cc1 (centres undefined),-,-,-,-,0,-,
CC(=O)c1ccc(COC(=O)c2cc3ccccc3oc2=O)cc1,0,-,-,0,0,-,
CCc1nc(N)c(C#N)c(-c2ccc(F)cc2)c1C,22.8,0,0,0,0,0,
CCN(CC)Cc1c(O)ccc2c(C)c(CC(=O)OC)c(=O)oc12,32,117,80,0,58,14,proKLK7 act conf=65;EDANS-DABCYL int=67
COc1cc2c(cc1OC)CN(Cc1cc(=O)oc3cc(C)c(Cl)cc13)CC2,23,0,0,0,15,0,proKLK7 act conf=0;EDANS-DABCYL int=0
Cc1onc(-c2ccccc2)c1C(=O)Nc1cccc2nsnc12,22.4,0,0,0,0,37,
Cc1cc(-c2cccs2)c(C#N)c(=S)[nH]1,0,0,0,0,0,-,
COc1ccc(CCC[C@@H](CCC(=O)N(c2ccccc2)c2ccccc2)CCc2ccccc2)cc1,-,-,-,-,0,-,
CO/N=C\c1cc(C(=O)c2ccc(Cl)cc2Cl)cn1C,31.6,0,0,0,0,0,
SMILES,RanGTP-Imp inh,Runt-CBFb FRET,Runt-SMMHC FRET,MEX-5 binding,proKLK7 act,YIC counter,others
CCc1ccc(OCCCCN(C)Cc2ccccc2)cc1,0,-,-,0,0,-,
Oc1ccc(N2Cc3ccccc3C2)cc1,0,-,-,0,-,-,
CCOC(=O)c1ccc(NC(=O)CSc2nnc(C3CCCCC3)n2C)cc1,16.4,0,0,0,0,0,
CCn1nc(NS(=O)(=O)c2ccc([N+](=O)[O-])cc2)c2cc3cccc(C)c3nc21,0,-,-,0,0,-,
COC(=O)Cc1c(C)c2ccc(O)c(CNCc3ccc(OC)c(OC)c3)c2oc1=O,33,-,-,0,63,7.3,proKLK7 act conf=77;EDANS-DABCYL int=65;EDANS interf=0
NN1C(=O)/C(=C2/Sc3ccccc3N2CCCS(=O)(=O)O)SC1=S,0,-,-,0,0,-,
CCOC(=O)N1CCN(c2cc(=O)n(-c3ccccc3C)c(=O)[nH]2)CC1,36,0,0,0,0,0,
Cc1ccc(-c2ccc(/C=N\NC(=O)c3cc4c(ccc5ccccc54)o3)o2)cc1[N+](=O)[O-],0,0,0,0,0,-,
O=C(Cn1c2ccccc2c(=O)c2ccccc21)Nc1ccccc1F,36,119,0,0,0,6.6,
Cc1ccccc1-n1cnc2cc(NCc3cccs3)ccc21,22.3,0,0,0,0,0,
N#Cc1ccccc1NC(=O)C1CC(=O)N(c2ccc3c4c(cccc24)CC3)C1 (centres undefined),22,0,0,0,0,0,
O=C(COC(=O)c1cc(Cl)ccc1O)NCCNC(=O)COC(=O)c1cc(Cl)ccc1O,0,-,-,0,0,-,
O=c1cc(N2CCc3ccccc3C2)[nH]c(=O)n1C1CCCCC1,53.6,0,0,0,0,0,
Cc1cc2nc(-c3ccc[nH]c3=O)n(Cc3cccc(F)c3)c2cc1C,0,-,-,0,0,-,
Cc1ccc(Nc2nc(N)nc(CC#N)n2)cc1,24.5,0,0,0,0,0,
Cc1ccc(C)c(NC(=S)N(C)CCc2ccccn2)c1,24.5,0,0,0,0,0,
O=C(CNCc1ccc(F)cc1)Nc1ccccc1[N+](=O)[O-],?,0,0,0,0,-,
CC12OC1C1(O)CCCC1=CC2=O (centres undefined),19.8,-,-,0,-,0,
O=c1cc(CN2CCN(Cc3ccccc3)CC2)c2ccc(O)cc2o1,38,-,-,0,71,10,proKLK7 act conf=65;EDANS-DABCYL int=72
Cc1c(C#N)c(NC(=O)CCl)n(Cc2ccccc2)c1C,23,0,0,0,0,0,
